Assay type in all cases: cell membranes, Membrane
Test [1] concerns the target T1, Cholecystokinin receptor type A (Rattus norvegicus, UniProt P30551).
T1 sequence (P30551 whole entry): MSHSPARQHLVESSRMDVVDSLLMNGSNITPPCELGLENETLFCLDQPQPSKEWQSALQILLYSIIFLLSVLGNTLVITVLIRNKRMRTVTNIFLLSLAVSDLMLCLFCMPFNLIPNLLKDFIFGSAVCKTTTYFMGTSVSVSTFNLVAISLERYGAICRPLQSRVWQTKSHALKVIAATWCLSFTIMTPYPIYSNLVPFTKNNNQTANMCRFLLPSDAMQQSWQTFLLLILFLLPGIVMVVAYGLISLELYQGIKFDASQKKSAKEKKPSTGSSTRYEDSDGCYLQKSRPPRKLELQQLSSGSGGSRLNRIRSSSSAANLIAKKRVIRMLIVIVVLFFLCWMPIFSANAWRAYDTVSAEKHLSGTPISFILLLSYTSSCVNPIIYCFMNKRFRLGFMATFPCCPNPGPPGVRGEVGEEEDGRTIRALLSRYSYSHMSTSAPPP
In words: Compound was evaluated for its ability to inhibit [3H]L-364718 binding Cholecystokinin type A receptor in rat pancreas membranes. An outline of the steps:
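Male Wistar rat pancreas membranes, homogenized in 10 mM Hepes pH 7.4/5 mM MgCl2/130 mM NaCl, stored at -80 °C. […] GF/B filtration, scintillation counting. Nonspecific binding with 10 μM lorglumide. IC50 from pseudo-Hill plots, Ki by Cheng-Prusoff. Mean ± SEM of three experiments.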

Test [2] has as its target T1, Cholecystokinin receptor type A. Briefly: Inhibition of [3H]L-364718 binding to cholecystokinin type A receptor in rat pancreas membranes. An outline of the steps: (§1)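 Male Wistar rat pancreas membranes, homogenized in 10 mM Hepes pH 7.4/5 mM MgCl2/130 mM NaCl, stored at -80 °C. GF/B filtration, scintillation counting. Nonspecific binding with 10 μM lorglumide. IC50 from pseudo-Hill plots, Ki by Cheng-Prusoff. Mean ± SEM of three experiments.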

Test [3] has the same target. Briefly: Displacement of [3H]L-364718 from Cholecystokinin type A receptor of rat pancreatic membranes. An outline of the steps:
as §1
On the technique in general: Displacement assays read how much labelled ligand stays bound in the presence of the test substance.

Structures are written as SMILES. Where only a bound is given, the exact number is not on record here.

The results in this text go back to ChEMBL document CHEMBL1125403, “Hybrid cholecystokinin-A antagonists based on molecular modeling of lorglumide and L-364,718” (J Med Chem, 1992).

`O=C(NCCC=C(c1ccccc1)c1ccccc1)c1cc2ccccc2[nH]1`: the Ki in test [1] was greater than 2000 nM.

Consider `O=C(NCC=C(c1ccccc1)c1ccccc1)c1ccc(Cl)cc1`, for which the Ki in test [2] was greater than 2000 nM.

As to `COc1ccc(C(=CCNC(=O)c2cc3ccccc3[nH]2)c2ccc(OC)cc2)cc1`, the inhibition constant (Ki) in test [3] is greater than 4000 nM.

In test [2], `O=C(NCC=C1c2ccccc2CCc2ccccc21)Nc1ccc(Cl)cc1` returned a Ki greater than 4000 nM.

Molecule `O=C(NC/C=C/c1ccccc1)Nc1ccc(Cl)cc1` gave a Ki in test [3] greater than 4000 nM.

For the molecule `O=C(NCC=C(c1ccccc1)c1ccccc1)c1cc2cccc3c2n1CCC3`, the Ki in test [3] was greater than 2000 nM.

`CCCCCC(=CCNC(=O)Nc1ccc(Cl)cc1)CCCCC` registered an inhibitory constant (Ki) in test [3] of 200 nM.

In test [2], `O=C(NCC=C(c1ccccc1)c1ccccc1)c1ccc(Cl)c(Cl)c1` displayed a Ki of 400 nM.

In test [2], `O=C(NCC=C(c1ccccc1)c1ccccc1)c1ccc2ccccc2c1` had a Ki of 450 nM.

Consider `O=C(NCC=C(c1ccccc1)c1ccccc1)c1cnc2ccccc2c1`, for which the inhibition constant Ki in test [3] was greater than 2000 nM.

`O=C(NCC=C(c1ccccc1)c1ccccc1)c1ccnc2ccccc12` gave an inhibition constant Ki in test [3] greater than 2000 nM.

`O=C(NCC=C(c1ccccc1)c1ccccc1)Nc1ccc(Cl)cc1` returned an inhibitory constant (Ki) in test [2] of 90 nM.

With `Cc1cccc(NC(=O)NCC=C(c2ccccc2)c2ccccc2)c1`, the Ki in test [2] was determined as 800 nM.

Turning to `O=C(NCC=C(c1ccccc1)c1ccccc1)c1cccc2ccccc12`, the Ki in test [2] was 1000 nM.

Regarding `CCCCCN(CCCCC)C(=O)[C@@H](CCC(=O)O)NC(=O)c1ccc(Cl)c(Cl)c1`, in test [2], the Ki was found to be 49 nM.

Regarding `O=C(NCC=C(c1ccccc1)c1ccccc1)c1cc2ccccc2[nH]1`, the affinity in test [3] corresponds to a Ki of 340 nM.

On to `O=C(NCC=C(c1ccccc1)c1ccccc1)c1ccc2ccccc2n1`, for which, in test [3], affinity was put at a Ki of 470 nM.

In the case of `O=C(NCCC=C(c1ccccc1)c1ccccc1)Nc1ccc(Cl)cc1`, the affinity in test [3], expressed as Ki, was 400 nM.

As usually defined, the Ki is the dissociation constant of the complex between target and ligand, obtained from inhibition or displacement. A high value points to lower affinity.
